Experimental data published in ChEMBL document CHEMBL1926666, “Synthesis of novel 3-cyclohexylpropanoic acid-derived nitrogen heterocyclic compounds and their evaluation for tuberculostatic activity” (Bioorg Med Chem, 2012).
In brackets after ≈: the same amount, converted by molar mass.

Each molecule was assayed on Mycobacterium tuberculosis (assay: Antituberculosis activity against multidrug-resistant Mycobacterium tuberculosis isolate Spec. 192 by twofold serial dilution method).
Format: functional
Summary of the method: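 Classical two-fold test-tube serial dilution in Youmans' modified Proskauer–Beck liquid medium with 10% bovine serum. Inocula from 14-day cultures. Compounds in ethylene glycol, 10 mg/mL stock, geometric dilutions in medium; 3.1, 6.2, 12.5, 25, 50 and 100 µg/mL evaluated. Incubation at 37 °C. MIC = lowest concentration inhibiting growth relative to a compound-free tube. INH, PZA and RMP served as reference drugs.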
Molecule O=[N+]([O-])c1cc(Cl)cc2[nH]c(CCC3CCCCC3)nc12 has an MIC of 12.5 µg/mL (≈ 40.6 µM).
Work on c1cnc2[nH]c(CCC3CCCCC3)nc2c1 yielded an MIC of 50 µg/mL (≈ 218 µM).
Brc1cnc2[nH]c(CCC3CCCCC3)nc2c1 gave an MIC of 6.2 µg/mL (≈ 20.1 µM).
O=C(CCC1CCCCC1)NN=C1SCCS1 was tested, and the MIC was 100 µg/mL (≈ 367 µM).
Molecule S=c1[nH]nc(CCC2CCCCC2)n1-c1ccc(Cl)cc1 has an MIC of 100 µg/mL (≈ 311 µM).
CSC(=S)NNC(=O)CCC1CCCCC1 gave an MIC of 50 µg/mL (≈ 192 µM).
C=CCn1c(CCC2CCCCC2)n[nH]c1=S was tested, and the MIC was 50 µg/mL (≈ 199 µM).
With c1ccc2c(c1)ccc1nc(CCC3CCCCC3)[nH]c12 the MIC was 1.5 µg/mL (≈ 5.39 µM).
c1ccc2nc3cc4[nH]c(CCC5CCCCC5)nc4cc3nc2c1 gave an MIC of 1.5 µg/mL (≈ 4.54 µM).
Work on S=c1[nH]nc(CCC2CCCCC2)o1 yielded an MIC of 25 µg/mL (≈ 118 µM).
S=c1[nH]nc(CCC2CCCCC2)[nH]1 was tested, and the MIC was 50 µg/mL (≈ 237 µM).
Molecule CNC(=S)NNC(=O)CCC1CCCCC1 has an MIC of 100 µg/mL (≈ 411 µM).
Molecule C=CCNC(=S)NNC(=O)CCC1CCCCC1 has an MIC of 100 µg/mL (≈ 371 µM).
For O=C(CCC1CCCCC1)NNC(=S)NC1CCCCC1, the MIC was 100 µg/mL (≈ 321 µM).
Molecule O=C(CCC1CCCCC1)NNC(=S)Nc1ccc(Cl)cc1 has an MIC of 50 µg/mL (≈ 147 µM).
Cn1c(CCC2CCCCC2)n[nH]c1=S showed an MIC of 100 µg/mL (≈ 444 µM).
With S=c1[nH]nc(CCC2CCCCC2)n1C1CCCCC1 the MIC was 100 µg/mL (≈ 341 µM).
In the case of CSC(=NNC(=O)CCC1CCCCC1)SC, the MIC is reported as 50 µg/mL (≈ 182 µM).
Molecule CC1(C)CNc2nnc(CCC3CCCCC3)n2C1 has an MIC of 100 µg/mL (≈ 381 µM).
Work on Cl.Cl.c1cc2nc(CCC3CCCCC3)[nH]c2cn1 yielded an MIC of 25 µg/mL.
Molecule NNC(=O)c1ccncc1 [ISONIAZID] has an MIC of 0.5 µg/mL (≈ 3.65 µM).
NC(=O)c1cnccn1 [PYRAZINAMIDE] gave an MIC of 25 µg/mL (≈ 203 µM).
CO[C@H]1/C=C/O[C@@]2(C)Oc3c(C)c(O)c4c(O)c(c(/C=N/N5CCN(C)CC5)c(O)c4c3C2=O)NC(=O)/C(C)=C\C=C\[C@H](C)[C@H](O)[C@@H](C)[C@@H](O)[C@@H](C)[C@H](OC(C)=O)[C@@H]1C [RIFAMPIN] showed an MIC of 1.2 µg/mL (≈ 1.46 µM).
